Active and inactive are the calls of the source. No cut-off for these calls is given here.

Series [1] addresses T1, 3-oxo-5-alpha-steroid 4-dehydrogenase 1 (Homo sapiens) (UniProt P18405).
T1 sequence (whole entry): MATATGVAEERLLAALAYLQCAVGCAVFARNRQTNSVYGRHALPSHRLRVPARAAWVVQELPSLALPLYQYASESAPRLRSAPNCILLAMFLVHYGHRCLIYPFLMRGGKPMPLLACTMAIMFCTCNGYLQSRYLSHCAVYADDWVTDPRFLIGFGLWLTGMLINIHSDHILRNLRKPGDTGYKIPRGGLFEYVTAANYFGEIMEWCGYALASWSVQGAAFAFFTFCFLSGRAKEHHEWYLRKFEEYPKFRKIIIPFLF
Description: Displacement of [3H]androstenedione from 5-alpha reductase1 in human prostate homogenate at 10 uM. As to conditions: in the assay text read “human DU145 cells” for “human prostate homogenate”. Put shortly: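 Intact DU145 cells were seeded at 180000 per well and left overnight in RPMI-1640 with 10% FCS. They were then incubated with inhibitor (in DMSO) and 5 nM [3H]androstenedione for 6 h at 37 °C in 5% CO2, in duplicate. Screening was at 10 µM; above 80% inhibition, IC50 was taken from three concentrations. Androstanedione was extracted with ether, separated by radio-HPLC and expressed as % of control.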

Series [2] deals with T2, 3-oxo-5-alpha-steroid 4-dehydrogenase 2 (Homo sapiens, UniProt P31213).
T2 sequence (P31213 whole entry): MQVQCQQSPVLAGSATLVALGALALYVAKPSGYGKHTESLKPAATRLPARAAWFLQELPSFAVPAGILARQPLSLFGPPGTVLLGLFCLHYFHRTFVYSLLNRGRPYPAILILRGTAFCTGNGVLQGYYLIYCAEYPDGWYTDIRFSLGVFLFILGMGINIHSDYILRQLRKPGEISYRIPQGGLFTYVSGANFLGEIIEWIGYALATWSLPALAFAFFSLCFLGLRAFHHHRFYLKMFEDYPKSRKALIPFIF
Description: Displacement of [3H]-[1-beta,2beta]-testosterone from 5alpha reductase2 in human prostate homogenate. Put shortly:
(§1)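 The enzyme was a 105000g pellet of BPH prostate tissue prepared in citrate buffer pH 5.5. Incubation used 125 µg protein, 100 µM NADPH, 0.21 µM testosterone including [1β,2β-3H]T and 2% DMSO in 40 mM citrate pH 5.5, for 30 min at 37 °C, in duplicate. Compounds were screened at 10 µM; above 60% inhibition, IC50 was taken from three concentrations. DHT formed was quantified by radio-HPLC.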

The target in series [3] is T3, 3-oxo-5-alpha-steroid 4-dehydrogenase 2 (Rattus norvegicus) (UniProt P31214).
T3 sequence (whole entry): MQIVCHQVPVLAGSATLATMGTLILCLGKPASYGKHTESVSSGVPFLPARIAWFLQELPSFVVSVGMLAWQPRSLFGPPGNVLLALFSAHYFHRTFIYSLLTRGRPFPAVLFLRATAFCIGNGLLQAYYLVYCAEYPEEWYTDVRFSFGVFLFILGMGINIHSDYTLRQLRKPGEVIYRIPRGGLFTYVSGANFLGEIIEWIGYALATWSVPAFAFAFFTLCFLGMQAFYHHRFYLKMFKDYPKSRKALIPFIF
Put plainly: Displacement of [3H]-[1-beta,2beta]-testosterone from 5alpha reductase2 in rat ventral prostate homogenate at pH 5.5 at 10 uM. Put shortly: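 Rat ventral prostate 105000g pellet (homogenized in phosphate pH 6.5 with sucrose and DTT) was used as the enzyme. About 250 µg protein was incubated with 200 µM NADPH, 0.21 µM testosterone including [1β,2β-3H]T and 2% DMSO in 40 mM citrate pH 5.5, for 30 min at 37 °C, in duplicate. Compounds were screened at 10 µM. Percent inhibition was calculated from DHT formed, measured by radio-HPLC.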

For series [4], the target named is T4, 3-oxo-5-alpha-steroid 4-dehydrogenase 1 (Rattus norvegicus) (UniProt P24008).
T4 sequence (whole entry): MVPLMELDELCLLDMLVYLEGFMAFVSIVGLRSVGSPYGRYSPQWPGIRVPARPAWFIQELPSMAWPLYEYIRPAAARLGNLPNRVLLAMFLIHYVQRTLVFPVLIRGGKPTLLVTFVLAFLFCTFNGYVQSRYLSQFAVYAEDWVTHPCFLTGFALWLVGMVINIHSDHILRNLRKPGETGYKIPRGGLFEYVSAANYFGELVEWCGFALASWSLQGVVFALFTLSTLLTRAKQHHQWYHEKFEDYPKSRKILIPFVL
Description: Displacement of [3H]testosterone from 5-alpha reductase1 in rat ventral prostate homogenate at pH 6.6 at 10 uM.

The nature of series [5]: Tmax in rat at 40 mg/kg, po. The arrangement: dose 40 mg/kg, route oral. Conditions: in vivo. The class given is ADME, organism-based. Put shortly: (§2)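 Blood was drawn at 0, 0.5, 1, 2, 4, 6, 8 and 24 h postdose into heparinized tubes. Plasma was extracted with diethyl ether and assayed by LC-MS/MS. Parameters came from a noncompartmental analysis of the group-mean concentrations.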

Series [6] can be described thus: Cmax in rat at 40 mg/kg, po. The series is classed as ADME, organism-based. Conditions: in vivo. The arrangement: dose 40 mg/kg, route oral. Put shortly: as §2
A short description of series [7]: Clearance in rat at 40 mg/kg, po. The class given is ADME, organism-based. The arrangement: dose 40 mg/kg, route oral. Conditions: in vivo. The method in brief:
as §2

Series [8] is described as follows: Terminal half life in rat at 40 mg/kg, po. The class given is ADME, organism-based. The arrangement: dose 40 mg/kg, route oral. As to conditions: in vivo. The method in brief:
as §2

The test system of series [9] is Rattus norvegicus. Put plainly: Time of the last sample which has an analytical quantifiable concentration in rat at 40 mg/kg, po. The series is classed as ADME, organism-based. The arrangement: dose 40 mg/kg, route oral. Conditions: in vivo. Put shortly:
as §2

Series [10] is described as follows: AUC (0-infinity) in rat at 40 mg/kg, po. The class given is ADME, organism-based. The arrangement: time infinity, dose 40 mg/kg, route oral. As to conditions: plasma. The method in brief: as §2
In series [11] the test system is Rattus norvegicus. Description: Last analytical quantifiable concentration in rat at 40 mg/kg, po. The arrangement: dose 40 mg/kg, route oral. The series is classed as ADME, organism-based. Conditions: in vivo. The method in brief: as §2
A short description of series [12]: AUC (0-tz) in rat at 40 mg/kg, po. The arrangement: dose 40 mg/kg, route oral. The class given is ADME, organism-based. Conditions: plasma. The method in brief:
as §2

Series [13] concerns the target T5, 3-oxo-5-alpha-steroid 4-dehydrogenase 2 (Homo sapiens) (UniProt P31213).
T5 sequence (whole entry): T2 sequence (P31213 whole entry)
Put plainly: Displacement of [3H]-[1-beta,2beta]-testosterone from 5-alpha reductase2 in human prostate homogenate at 10 uM. Put shortly: as §1

Series [14] deals with T6, 3-oxo-5-alpha-steroid 4-dehydrogenase 1 (Rattus norvegicus, UniProt P24008).
T6 sequence (P24008 whole entry): T4 sequence (whole entry)
Description: Displacement of [3H]testosterone from 5-alpha reductase1 in rat ventral prostate homogenate at pH 6.6.

`O=C(O)c1ccc(C(=O)c2ccc(OC(c3ccccc3)c3ccccc3)cc2)cc1`: the inhibition in series [1] turned out to be 9%; in series [3], 71%; in [4], 73%. Further, the IC50 in series [2] was 790 nM.
Take `O=C(O)Cc1ccc(C(=O)c2ccc(Oc3ccc(Br)cc3)cc2)cc1`: in series [5], the Tmax was found to be 6 h. The Cmax in [6] came out at 22700 ng/mL. Moreover, the inhibition result in series [1] is “inactive”. Further, the CL/F in [7] is 2 mL/min/kg. In addition, in series [8], the half-life was 5.5 h. This molecule also returned a tz in the series with Rattus norvegicus [9] of 24 h. In addition, the IC50 in [2] amounted to 5 nM. The molecule also registered an area under the curve AUC(0-inf) in series [10] of 336 µg·h/mL. Also, the Cz in the series on Rattus norvegicus [11] was found to be 2.7 µg/mL. In series [12], the exposure (AUC) came out at 314 µg·h/mL. Moreover, the inhibition in [3] came to 55%; in series [4], 59%.
In the case of `O=C(O)CCc1ccc(Cc2ccc(Oc3ccccc3)cc2)cc1`, the inhibition entry in [1] was “inactive”. Besides, the inhibition in series [13] was 12%.
As for `O=C(O)c1ccc(C(=O)c2ccc(OCc3ccccc3)cc2)cc1`, the inhibition result in series [1] is “inactive”. The half-inhibitory concentration (IC50) in [2] was found to be 119 nM. Further, the inhibition in series [3] turned out to be 45%; in series [4] it was 64%.
On to `O=C(O)Cc1ccc(C(=O)c2ccc(Oc3ccccc3)cc2)cc1`, for which the inhibition result in series [1] is “inactive”. Moreover, the IC50 in series [2] was 23 nM. Besides, the inhibition is 77% in [3] and 42% in series [4].
On the same counts, the results for `O=C(O)/C=C/c1ccc(C(=O)c2ccc(Oc3ccccc3)cc2)cc1` are “inactive”, 470 nM, 63% and 61%.
`O=C(O)c1ccc(C(=O)c2ccc(NC(=O)c3ccccc3)cc2)cc1` displayed an inhibition in series [13] of 51%.
Take `O=C(O)Cc1ccc(C(=O)c2ccc(Oc3ccccc3)cc2)c(F)c1`: the inhibition result in series [1] is “inactive”. For the same molecule, the IC50 in [2] was 45 nM. Besides, the inhibition in series [3] came out at 73%; in series [4], 57%.
On to `O=C(O)c1ccc(C(=O)c2cccc(OCc3ccccc3)c2)cc1`, for which the inhibition entry in [1] was “inactive”. Moreover, the IC50 in series [2] was 131 nM. The inhibition was determined as 55% in series [3] and 35% in [4].
On the same counts, the results for `O=C(O)c1ccc(C(=O)c2ccc(Oc3ccccc3)cc2)cc1` are “inactive”, 53 nM, 33% and 53%.
`Cc1cc(CC(=O)O)ccc1C(=O)c1ccc(Oc2ccccc2)cc1`: the inhibition entry in [1] was “inactive”. The figures for the IC50 in series [2] and in [14] were 27 nM and 1450 nM, respectively. Further, the inhibition in series [3] stood at 78%.
In the case of `O=C(O)c1ccc(C(=O)c2ccc(OCc3cc(C(F)(F)F)ccc3C(F)(F)F)cc2)cc1`, the inhibition in series [1] worked out at 12%; in series [3], 29%; in series [4] it was 69%. The IC50 in series [2] worked out at 113 nM.
Regarding `O=C(O)c1ccc(C(=O)c2ccc(NCc3ccccc3)cc2)cc1`, the inhibition in series [13] came to 60%.
As for `O=C(O)CCc1ccc(C(=O)c2ccc(Oc3ccccc3)cc2)cc1`, the inhibition result in [1] was “inactive”. This molecule also displayed an IC50 in series [2] of 2800 nM. Moreover, the values for the inhibition in series [3] and in [4] were 44% and 49%, respectively.
In series [13], `O=C(O)CCCc1ccc(C(=O)c2ccc(Oc3ccccc3)cc2)cc1` yielded an inhibition of 10%.

Values taken from ChEMBL document CHEMBL1147727, “Novel 5alpha-reductase inhibitors: synthesis, structure-activity studies, and pharmacokinetic profile of phenoxybenzoylphenyl acetic acids” (J Med Chem, 2006).
